# Bioassay records as filed in PubChem BioAssay.
# MC4R barr agon: agonists of human melanocortin 4 receptor (MC4R) beta-arrestin; U2OS MC4R beta-arrestin complementation, luminescence; percent of melanotan II response, DMSO zero; activation, % at 8.9 µM; 360,000 compounds, 0.98% hits; AID 540308;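 active means activation above a per-plate cutoff, the mean activation of sample wells on that plate plus 3 SD, cut at about 8% in these data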
# FXN GAA850 act: activators of GAA850 frataxin (FXN) promoter | HEK293 lucGAA850 FXN promoter luciferase reporter, 24 h; percent of 10 µM SAHA response | activation, % at 6 µM | 360,000 compounds, 0.56% hits;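 active means activation above the average of all compounds screened plus 3 SD, cutoff fixed separately per campaign, cut at about 7.5% in these data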;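 further: 0% = DMSO wells and 100% = 10 µM SAHA wells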
# m5-HT2A agonist: mouse HTR2A agonism via beta-arrestin recruitment; 360,000 compounds, 0.66% hits; P35363; CHO-K1 mHTR2A beta-arrestin complementation, luminescence; percent of 30 µM serotonin response; activation, % at 7.6 µM;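 active means activation above a run cutoff, the mean activation of all tested compounds plus 3 SD, cut at about 14% in these data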;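 further: 0% = plate median of compound wells and 100% = 30 µM serotonin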
# AHR activator: human AHR activation | activation, % at 5 µM | AHR-responsive luciferase reporter cells, luminescence | AID 2796 | 320,000 compounds, 2.5% hits; in the data active means activation above about 47%;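 further: 0% = vehicle wells and 100% = reference agonist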
# Target sequence (P35869 whole entry, looked up): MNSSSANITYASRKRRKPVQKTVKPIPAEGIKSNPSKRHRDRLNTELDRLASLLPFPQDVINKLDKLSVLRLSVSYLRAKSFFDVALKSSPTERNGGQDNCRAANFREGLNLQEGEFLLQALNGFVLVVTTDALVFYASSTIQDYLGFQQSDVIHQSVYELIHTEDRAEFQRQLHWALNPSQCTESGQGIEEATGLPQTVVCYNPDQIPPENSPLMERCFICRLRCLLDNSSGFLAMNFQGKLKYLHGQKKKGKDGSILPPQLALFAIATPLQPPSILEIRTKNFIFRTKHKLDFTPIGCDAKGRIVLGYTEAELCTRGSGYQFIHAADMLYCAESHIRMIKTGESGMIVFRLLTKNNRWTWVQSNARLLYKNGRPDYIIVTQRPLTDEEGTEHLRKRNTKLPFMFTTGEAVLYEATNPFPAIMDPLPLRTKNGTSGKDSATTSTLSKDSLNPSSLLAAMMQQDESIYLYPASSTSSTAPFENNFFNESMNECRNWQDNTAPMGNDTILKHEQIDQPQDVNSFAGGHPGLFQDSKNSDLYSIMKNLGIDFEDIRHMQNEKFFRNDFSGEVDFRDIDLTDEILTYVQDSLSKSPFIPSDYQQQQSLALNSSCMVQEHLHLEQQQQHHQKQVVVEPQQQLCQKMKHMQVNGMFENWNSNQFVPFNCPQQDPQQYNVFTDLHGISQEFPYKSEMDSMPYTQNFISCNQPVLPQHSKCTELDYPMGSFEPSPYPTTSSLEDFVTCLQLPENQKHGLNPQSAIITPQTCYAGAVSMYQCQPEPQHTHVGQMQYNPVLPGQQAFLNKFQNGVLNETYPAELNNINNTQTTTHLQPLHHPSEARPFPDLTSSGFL
# MC4R antagonist: antagonists of human melanocortin 4 receptor (MC4R); P32245; 360,000 compounds, 0.48% hits; MC4R-expressing cells, MTII-stimulated cAMP, LANCE TR-FRET; inhibition, % at 6.5 µM;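 active means inhibition above its plate's cutoff, the mean of tested wells on that plate plus 3 SD, cut at about 29% in these data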;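 further: 0% = Melanotan II alone and 100% = Melanotan II plus saturating MCL0020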
#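 Material: human MC4R-expressing U2OS cells. Probe or stimulus: Melanotan II challenge. Dosing: 6.5 µM single dose. Times: 30-min compound, 1-h challenge, 1-h detection, room temperature. Technique: TR-FRET with Eu-cAMP and labeled anti-cAMP, 671 nm. Replication: singlicate.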
# U2OS cAMP counter: nonselective cAMP signaling inhibitor, MC4R antagonist counter-screen. shares compounds with MC4R antagonist. parental U2OS, forskolin cAMP, LANCE TR-FRET. inhibition, % at 6.5 µM. 1,600 compounds, 26% hits;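 active means mean inhibition over triplicates above the low-control well mean plus 3 SD, set per campaign, cut at about 13% in these data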;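 further: signal is single emission at 671 nm which falls as cellular cAMP rises; 0% = forskolin-stimulated wells and 100% = buffer without forskolin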
# MC4R cAMP antag: human MC4R cAMP antagonism confirmation; shares compounds with MC4R antagonist; inhibition, % at 6.5 µM; 1,600 compounds, 27% hits; MC4R-expressing cells, MTII-stimulated cAMP, TR-FRET; in the data active means inhibition above about 29%;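 further: 0% = agonist stimulated wells alone and 100% = agonist stimulated wells plus saturating reference antagonist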
# Starred values were filed as active, the others as inactive; x = not tested or not shown. The list is not random: actives were taken first. Their share in the collection is about 4.7%.
SMILES,MC4R barr agon,FXN GAA850 act,m5-HT2A agonist,AHR activator,MC4R antagonist,U2OS cAMP counter,MC4R cAMP antag
O=C(Nc1ccccc1C(=O)N1CCCC1)c1ccc(Cl)c([N+](=O)[O-])c1,1.6,-0.4,2.2,2.7,36.3*,4.7,25.2
Fc1ccc(-c2c[nH]c(=S)n2Cc2ccccc2)cc1,-5.0,0.2,-16.0,2.5,11.4,x,x
C=C1C(=O)C23CCC4C(C)(C(=O)OC)CCCC4(C)C2CCC1(O)C3 (stereo not given),-0.4,-14.9,-7.0,x,40.0*,21.6*,37.9*
O=C(CSc1nc2ccccc2n1CCc1ccccc1)N1CCOCC1,-1.1,0.3,-0.9,-3.0,32.6*,0.1,10.0
Cc1ccc(-n2[nH]c(C)c(/C=N/c3ccccn3)c2=O)cc1,-0.8,1.6,3.9,11.0,-2.1,x,x
CC(=O)NC(=Cc1ccccc1)C(=O)N1CCCC1C(=O)O (stereo not given),-1.6,0.1,2.0,x,-2.3,x,x
CC(OC(=O)c1ccc(S(C)(=O)=O)c([N+](=O)[O-])c1)C(=O)NC1C2CC3CC(C2)CC1C3 (stereo not given),-1.9,2.1,-4.6,x,28.7*,7.7,20.7
CNC(C)C#Cc1ccc2c(=O)c3cc(C)c(C)cc3oc2c1 (stereo not given),-2.1,6.3,1.0,9.8,5.1,x,x
CN1OC[C@@H]2CN[C@H](c3cccc(Oc4ccccc4)c3)C[C@@H]21,-0.1,1.0,0.1,x,3.6,x,x
CN(C)C(=O)COC(=O)[C@H](Cc1ccccc1)NC(=O)c1ccco1,-0.8,-2.7,0.8,1.9,28.7*,13.8*,27.0
CC1(c2ccc3ccccc3c2)CCC(=O)O1 (stereo not given),-0.1,0.0,-1.8,x,-4.3,x,x
COc1ccc(-c2csc(C(NC(C)=O)c3cccc(F)c3)n2)cc1 (stereo not given),-0.4,1.0,1.7,x,-6.2,x,x
Cc1ccc(N2CC(C(=O)N3CCc4ccccc43)CC2=O)cc1 (stereo not given),-0.7,3.6,-3.2,6.8,9.2,x,x
O=C(Nc1ccc2c(c1)OCO2)c1csc([C@H]2C[C@H](O)[C@@H](CO)O2)n1,-0.6,2.2,3.7,x,-1.8,x,x
CCOC(=O)c1ccc(NC(=O)c2nc[nH]c2C(=O)N[C@H](C)CO)cc1,-0.2,0.4,-3.8,x,4.4,x,x
COC(=O)CSc1nc2ccccc2nc1SCC(=O)OC,0.9,-0.3,0.7,2.9,36.5*,6.2,-4.3
CC(=O)Nc1ccc(-c2csc(NC(=O)C3CC(=O)N(c4ccc5c(c4)OCCO5)C3)n2)cc1 (stereo not given),1.0,-3.7,0.2,-1.6,34.6*,2.1,0.8
CCC(=O)NCc1ccc2[nH]c(C)cc2c1,-2.7,-0.2,3.3,-0.8,13.2,x,x
O=C(COC(=O)c1cc2ccccc2cc1O)Nc1cccnc1Cl,3.7,0.6,1.6,8.6,8.7,x,x
CCOc1cccc2sc(NC(=O)CC)nc12,-0.6,-1.9,4.0,28.9,-1.7,x,x
O=C1CN(C(=O)CSc2nc(-c3ccc(Cl)cc3)cs2)c2ccccc2N1,2.4,-3.8,-2.7,20.8,30.7*,-3.8,-18.4
ClC(CCN1CCN(Cc2ccccc2)CC1)c1ccccc1 (stereo not given),1.6,0.0,-5.2,-1.1,-1.8,x,x
CC(=O)c1sc(-c2ccccc2)cc1NS(=O)(=O)c1ccc(C)cc1,0.7,2.0,3.0,4.8,35.5*,32.4*,56.9*
CCOC(=O)c1c(NC(=O)C(C)OC(=O)C2=COCCO2)sc2c1CCCC2 (stereo not given),0.2,2.7,-3.8,-0.5,36.2*,-0.5,18.9
CCN=C1SC(CC(N)=O)C(=O)N1CC (stereo not given),1.9,-0.2,3.1,-1.2,32.4*,3.9,3.8
COc1cc2cc(C(=O)NC(C)c3cccc4ccccc34)c(N)nc2cc1OC (stereo not given),x,x,3.1,x,x,x,x
O=C(NC1CCCC1)C(c1ccc(F)cc1)N(Cc1ccc(F)cc1)C(=O)CCl (stereo not given),0.7,-3.8,-1.4,8.5,-2.5,x,x
COc1ccc(-n2c(=S)[nH]c3sc(-c4ccccc4)cc3c2=O)c(OC)c1,-3.5,-0.4,-0.1,-1.5,32.5*,15.3*,15.2
